The record followed here is ChEMBL document CHEMBL3817780, “Structure-Based Design of 1,4-Dibenzoylpiperazines as β-Catenin/B-Cell Lymphoma 9 Protein-Protein Interaction Inhibitors” (ACS Med Chem Lett, 2016).

The target of data set [1] is T1, beta-catenin-B-cell lymphoma 9 protein complex (Homo sapiens, UniProt P35222).
T1 sequence (P35222 whole entry): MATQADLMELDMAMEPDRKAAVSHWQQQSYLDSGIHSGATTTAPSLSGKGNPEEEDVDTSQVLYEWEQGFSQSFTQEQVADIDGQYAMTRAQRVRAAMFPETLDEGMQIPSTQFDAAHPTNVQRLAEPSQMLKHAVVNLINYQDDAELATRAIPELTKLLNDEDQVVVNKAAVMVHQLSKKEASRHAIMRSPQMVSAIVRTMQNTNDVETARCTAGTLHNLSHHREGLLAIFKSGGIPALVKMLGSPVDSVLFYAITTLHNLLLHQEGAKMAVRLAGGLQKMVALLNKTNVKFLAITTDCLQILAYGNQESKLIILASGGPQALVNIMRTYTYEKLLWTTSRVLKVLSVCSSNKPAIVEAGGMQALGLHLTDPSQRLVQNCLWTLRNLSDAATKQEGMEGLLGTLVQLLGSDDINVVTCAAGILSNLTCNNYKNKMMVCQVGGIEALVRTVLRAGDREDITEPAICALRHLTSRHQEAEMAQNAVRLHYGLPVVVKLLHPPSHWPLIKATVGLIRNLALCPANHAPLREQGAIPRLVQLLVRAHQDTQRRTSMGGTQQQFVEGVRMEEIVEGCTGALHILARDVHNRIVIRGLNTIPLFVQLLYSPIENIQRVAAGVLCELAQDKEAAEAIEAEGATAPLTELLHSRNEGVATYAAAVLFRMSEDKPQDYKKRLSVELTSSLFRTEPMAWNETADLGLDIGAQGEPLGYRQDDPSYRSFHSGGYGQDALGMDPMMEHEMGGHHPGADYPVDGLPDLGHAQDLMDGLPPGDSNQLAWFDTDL
T1 sequence (O00512 whole entry): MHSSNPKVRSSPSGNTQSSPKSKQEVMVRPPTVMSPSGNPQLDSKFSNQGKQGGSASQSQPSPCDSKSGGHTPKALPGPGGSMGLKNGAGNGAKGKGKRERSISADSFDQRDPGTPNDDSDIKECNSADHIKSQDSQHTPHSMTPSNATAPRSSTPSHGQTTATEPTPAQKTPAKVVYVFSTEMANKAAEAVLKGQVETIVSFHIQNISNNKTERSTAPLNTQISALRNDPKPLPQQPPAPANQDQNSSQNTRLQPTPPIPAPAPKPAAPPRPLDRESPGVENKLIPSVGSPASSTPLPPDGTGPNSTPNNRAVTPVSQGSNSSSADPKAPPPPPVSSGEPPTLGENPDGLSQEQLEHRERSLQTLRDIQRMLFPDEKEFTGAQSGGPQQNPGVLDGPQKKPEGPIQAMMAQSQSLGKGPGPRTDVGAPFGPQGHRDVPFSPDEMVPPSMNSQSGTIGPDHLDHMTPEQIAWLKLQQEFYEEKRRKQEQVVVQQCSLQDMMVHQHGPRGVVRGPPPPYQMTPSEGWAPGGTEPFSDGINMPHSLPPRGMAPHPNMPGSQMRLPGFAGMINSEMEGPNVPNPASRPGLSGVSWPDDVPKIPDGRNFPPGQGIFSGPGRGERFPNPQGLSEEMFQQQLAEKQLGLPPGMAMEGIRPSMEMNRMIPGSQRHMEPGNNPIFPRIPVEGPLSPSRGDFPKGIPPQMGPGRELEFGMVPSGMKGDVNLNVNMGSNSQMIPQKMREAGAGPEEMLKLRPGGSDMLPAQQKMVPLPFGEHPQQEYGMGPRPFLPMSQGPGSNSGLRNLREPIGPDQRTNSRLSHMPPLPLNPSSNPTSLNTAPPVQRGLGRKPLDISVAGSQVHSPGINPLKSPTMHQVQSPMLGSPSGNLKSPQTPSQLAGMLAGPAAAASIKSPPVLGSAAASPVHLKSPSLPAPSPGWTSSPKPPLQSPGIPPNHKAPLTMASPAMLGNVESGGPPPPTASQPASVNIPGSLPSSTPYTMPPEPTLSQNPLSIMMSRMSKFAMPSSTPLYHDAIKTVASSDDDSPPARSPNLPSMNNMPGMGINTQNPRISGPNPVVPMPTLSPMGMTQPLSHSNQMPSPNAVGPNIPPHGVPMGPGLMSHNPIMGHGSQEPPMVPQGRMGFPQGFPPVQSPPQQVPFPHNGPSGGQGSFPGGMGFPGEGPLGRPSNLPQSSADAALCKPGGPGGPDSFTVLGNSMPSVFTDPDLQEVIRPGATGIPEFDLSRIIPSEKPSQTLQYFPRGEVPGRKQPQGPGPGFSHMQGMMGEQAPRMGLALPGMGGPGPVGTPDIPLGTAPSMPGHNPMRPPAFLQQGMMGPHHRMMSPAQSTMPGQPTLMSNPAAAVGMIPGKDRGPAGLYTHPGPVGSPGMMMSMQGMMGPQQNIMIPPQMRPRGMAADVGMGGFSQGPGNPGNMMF
Put plainly: Competitive inhibition of wild type beta-catenin (unknown origin) expressed in Escherichia coli BL21 DE3 interaction with N-terminally biotinylated human BCL9 (350 to 375 residues) by alpha screen assay. An outline of the steps:
(§1)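 Competitive AlphaScreen binding assays run in parallel against wild-type β-catenin, one with the BCL9 partner and one with the E-cadherin partner; data given as mean ± standard deviation, n = 3.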
(Alpha assays give light when donor and acceptor beads are brought close together.)

In the next data set the test system is SW480. Put plainly: Cytotoxicity against Wnt-activated human SW480 cells assessed as reduction in cell viability after 72 hrs by MTS assay. The format is functional, cell-based. Particulars: SW480, 72 h. On the technique in general: Formazan colour is commonly taken as a measure of viable cells.
Data set [2] addresses T2, Catenin beta-1 (Homo sapiens) (UniProt P35222).
T2 sequence (whole entry): T1 sequence (P35222 whole entry)
Put plainly: Inhibition of beta-catenin (unknown origin) expressed in HEK293 cells after 24 hrs by topflash dual luciferase reporter gene assay. The format is cell-based. Put shortly:
(§2)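 HEK293 cells transfected with pcDNA3.1−β-catenin; TOPFlash reporter carries wild-type Tcf binding sites and FOPFlash carries mutant Tcf sites; luciferase activity read across a dose series; mean ± standard deviation, n = 2.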
A general note: A reporter such as luciferase makes a cellular process visible.

Data set [3] can be described thus: Cytotoxicity against Wnt-activated human HCT116 cells assessed as reduction in cell viability after 72 hrs by MTS assay. The conditions noted are these: HCT-116, 72 h. Type of data set: functional, cell-based.
In data set [4] the test system is A549. Put plainly: Cytotoxicity against Wnt-signaling latent human A549 cells assessed as reduction in cell viability after 72 hrs by MTS assay. The format is functional, cell-based. Particulars: A549, 72 h.
The test system of a further data set is HEK293. In words: Cytotoxicity against HEK293 cells assessed as reduction in cell viability after 72 hrs by MTS assay. The format is cell-based. The conditions noted are these: Homo sapiens, HEK293, 72 h.
Data set [5] concerns A549. Put plainly: Selectivity ratio of IC50 for human A549 cells to IC50 for human SW480 cells. Type of data set: functional.
For data set [6], the system named is A549. Put plainly: Selectivity ratio of IC50 for human A549 cells to IC50 for human HCT116 cells. The format is functional.
The nature of data set [7]: Selectivity ratio of IC50 for HEK293 cells to IC50 for human SW480 cells. Particulars: HEK293 cells versus SW480 cells, read-out: Ratio IC50. The format is ADME, cell-based.
Data set [8] is described as follows: Selectivity ratio of IC50 for human HEK293 cells to IC50 for human HCT116 cells. Type of data set: ADME, cell-based. The conditions noted are these: HEK293 cells versus HCT116 cells, read-out: Ratio IC50.
For a further data set, the species on record is Homo sapiens. Put plainly: Selectivity ratio of Ki for wild type beta-catenin (unknown origin)/ N-terminally biotinylated human BCL9 (350 to 375 residues) interaction to Ki for wild type beta-catenin (unknown origin)/N-terminally biotinylated human E-cadherin (824 to 887 residues) interaction.
In data set [9] the target is Cadherin-1/Transcription factor 7-like 2 (Homo sapiens, UniProt P12830+Q9NQB0). In words: Competitive inhibition of wild type beta-catenin (unknown origin) expressed in Escherichia coli BL21 DE3 interaction with N-terminally biotinylated human E-cadherin (824 to 887 residues) by alpha screen assay. Put shortly:
as §1

A short description of data set [10]: Competitive inhibition of N-terminally fluorescein-labeled human BCL9 (350 to 375 residues) interaction with beta-catenin E155A mutant (138 to 686 residues) (unknown origin) expressed in Escherichia coli BL21 DE3 after 3 hrs by fluorescence polarization assay.
The nature of data set [11]: Competitive inhibition of N-terminally fluorescein-labeled human BCL9 (350 to 375 residues) interaction with beta-catenin D145A/E155A double mutant (138 to 686 residues) (unknown origin) expressed in Escherichia coli BL21 DE3 after 3 hrs by fluorescence polarization assay.
A short description of data set [12]: Competitive inhibition of N-terminally fluorescein-labeled human BCL9 (350 to 375 residues) interaction with beta-catenin D145A mutant (138 to 686 residues) (unknown origin) expressed in Escherichia coli BL21 DE3 after 3 hrs by fluorescence polarization assay.
The target in data set [13] is T2, Catenin beta-1 (Homo sapiens). Put plainly: Inhibition of beta-catenin (unknown origin) expressed in HEK293 cells up to 100 uM after 24 hrs by fopflash dual luciferase reporter gene assay. Type of data set: cell-based. Put shortly: as §2

Structures are written as SMILES. Calls of active or inactive are those of the source. No cut-off for these calls is given here. Some results are limits rather than exact numbers.

Cadherin-1/Transcription factor 7-like 2, sequence (Q9NQB0 whole entry, the tested form may be a part): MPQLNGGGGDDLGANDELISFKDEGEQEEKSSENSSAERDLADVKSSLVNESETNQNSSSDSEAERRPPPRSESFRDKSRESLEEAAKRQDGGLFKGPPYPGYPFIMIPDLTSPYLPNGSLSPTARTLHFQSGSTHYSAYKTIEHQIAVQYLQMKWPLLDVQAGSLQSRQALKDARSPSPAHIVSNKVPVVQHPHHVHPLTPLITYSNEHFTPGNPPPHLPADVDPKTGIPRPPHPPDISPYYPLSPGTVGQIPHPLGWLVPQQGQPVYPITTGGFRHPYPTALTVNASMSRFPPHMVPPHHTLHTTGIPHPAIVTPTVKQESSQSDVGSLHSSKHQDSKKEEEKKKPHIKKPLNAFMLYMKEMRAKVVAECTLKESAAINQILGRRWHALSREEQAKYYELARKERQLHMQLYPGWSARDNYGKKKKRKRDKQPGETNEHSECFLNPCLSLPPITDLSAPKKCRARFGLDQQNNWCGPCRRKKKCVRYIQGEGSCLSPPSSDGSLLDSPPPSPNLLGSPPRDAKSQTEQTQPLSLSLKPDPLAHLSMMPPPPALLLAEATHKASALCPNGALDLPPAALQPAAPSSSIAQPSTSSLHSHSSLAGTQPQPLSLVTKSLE
Cadherin-1/Transcription factor 7-like 2, sequence (P12830 whole entry, the tested form may be a part): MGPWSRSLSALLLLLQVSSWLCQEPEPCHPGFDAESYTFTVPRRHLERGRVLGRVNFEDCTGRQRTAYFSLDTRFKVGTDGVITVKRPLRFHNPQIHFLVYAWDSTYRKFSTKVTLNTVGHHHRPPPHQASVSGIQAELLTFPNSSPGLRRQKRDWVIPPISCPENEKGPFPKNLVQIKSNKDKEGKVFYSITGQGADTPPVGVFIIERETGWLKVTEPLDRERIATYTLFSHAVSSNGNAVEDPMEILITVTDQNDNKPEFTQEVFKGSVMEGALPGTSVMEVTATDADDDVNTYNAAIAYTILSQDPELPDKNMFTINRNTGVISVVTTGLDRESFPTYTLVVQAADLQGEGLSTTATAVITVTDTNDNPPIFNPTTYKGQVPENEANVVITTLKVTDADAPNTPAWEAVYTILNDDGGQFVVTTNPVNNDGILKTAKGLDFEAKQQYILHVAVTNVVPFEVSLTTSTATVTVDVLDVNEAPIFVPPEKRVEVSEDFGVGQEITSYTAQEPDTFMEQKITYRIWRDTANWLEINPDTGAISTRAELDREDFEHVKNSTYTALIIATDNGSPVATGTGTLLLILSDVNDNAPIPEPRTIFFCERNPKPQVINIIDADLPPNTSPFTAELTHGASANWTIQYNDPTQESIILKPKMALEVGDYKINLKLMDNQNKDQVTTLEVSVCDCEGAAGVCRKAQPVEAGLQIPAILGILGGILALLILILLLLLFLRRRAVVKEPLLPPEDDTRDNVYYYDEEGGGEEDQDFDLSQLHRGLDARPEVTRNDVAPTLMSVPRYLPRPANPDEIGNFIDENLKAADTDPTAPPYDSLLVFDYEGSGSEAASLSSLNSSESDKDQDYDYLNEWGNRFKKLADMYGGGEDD

In general, Ki refers to the equilibrium dissociation constant of an inhibitor or competing ligand from its target. A high value points to weaker binding. Take `O=C(c1cc(F)cc(C2CCNCC2)c1)N1CCN(C(=O)c2ccc(O[C@H]3CCNC3)c(-c3ccc(F)cc3)c2)CC1`: affinity in data set [1] was put at a Ki of 20 µM.

The IC50 is the midpoint of a concentration-inhibition curve. `O=C(c1cc(F)cc(N2CCNCC2)c1)N1CCN(C(=O)c2ccc(O[C@H]3CCNC3)c(-c3ccc(F)cc3)c2)CC1`: the IC50 in the data set on SW480 was determined as 86 µM.

In [1], `CC1(C)CCC(c2cc(C(=O)N3CCN(C(=O)c4cc(F)cc(N5CCNCC5)c4)CC3)ccc2O[C@H]2CCNC2)CC1` registered a Ki of 70 µM. This counts as double-digit micromolar.

For `Cl.Cl.O=C(c1cc(F)cc(N2CCNCC2)c1)N1CCN(C(=O)c2ccc(O[C@H]3CCNC3)c(C3CCC(C(F)(F)F)CC3)c2)CC1` (stereo partly specified), the inhibition entry in data set [2] was “Dose-dependent effect”. Also, the affinity in data set [1], expressed as Ki, was 16 µM. In addition, the IC50 is 44 µM in the data set with SW480, 39 µM in data set [3], over 400 µM with A549 [4] and 130 µM in the data set with HEK293. The “Ratio IC50” value in the data set on A549 [5] and in the data set with A549 [6] was over 10 in each case. Also, the selectivity ratio in [7] and in data set [8] was 3 in each case.

`NCCc1cc(F)cc(C(=O)N2CCN(C(=O)c3cnc(O[C@H]4CCNC4)c(-c4ccc(F)cc4)c3)CC2)c1` came in with a Ki in data set [1] of over 500 µM.

On to `CCC1CCC(c2cc(C(=O)N3CCN(C(=O)c4cc(F)cc(N5CCNCC5)c4)CC3)ccc2O[C@H]2CCNC2)CC1` (stereo partly specified), for which, in [1], affinity was put at a Ki of 170 µM.

With `CC(C)c1cc2c(c(O)c1O)[C@@]1(C(=O)O)CCCC(C)(C)[C@@H]1CC2` [CARNOSIC ACID], the affinity in data set [1] corresponds to a Ki of 5.3 µM. This Ki is about 32-fold lower than that of the compound before.

The compound `O=C(c1cc(F)cc(N2CCNCC2)c1)N1CCN(C(=O)c2ccc(O[C@H]3CCNC3)c(C3CCC(F)(F)CC3)c2)CC1` yielded a Ki in [1] of 45 µM. This Ki lies about 8.5-fold higher than the previous one.

Regarding `O=C(Nc1ccc(OC2CCNC2)c(-c2ccc(F)cc2)c1)c1ccc(O[C@H]2CCNC2)c(-c2ccc(F)c(F)c2)c1` (stereo partly specified), the Ki in data set [1] came out at 2.1 µM. The Ratio Ki in the data set filed under Homo sapiens came to 125.

In turn, `O=C(c1cc(F)cc(N2CCNCC2)c1)N1CCN(C(=O)c2ccc(O[C@H]3CCNC3)c(C3CCCC3)c2)CC1` showed a Ki in data set [1] of 53 µM.

On to `Cl.Cl.O=C(c1cc(F)cc(N2CCNCC2)c1)N1CCN(C(=O)c2ccc(O[C@H]3CCNC3)c(C3CCCCC3)c2)CC1`, for which the inhibition result in [2] was “Dose-dependent effect”. The IC50 in [1] came to 5.6 µM; in data set [9] it was 550 µM; with SW480 it was 22 µM; in data set [3], 26 µM; with A549 [4], 300 µM; with HEK293, 130 µM. Also, the Ki was 510 µM in [9], 39 µM in data set [10], 53 µM in data set [11] and 29 µM in [12]. The inhibition entry in data set [13] was “inactive”. The “Ratio IC50” value in the data set with A549 [5] and in the data set with A549 [6] was over 10 each time. In addition, the selectivity ratio in data set [7] and in [8] was 3 each time.
